High-throughput results (PubChem BioAssay)
The list is not random: actives were taken first. Their share in the collection is about 3.5%.
HIV Env fusion – inhibitors of HIV Env-mediated cell fusion; inhibition, % at 12.3 µM; HeLa-JRFL Env/CEM21 cell fusion, luciferase; AID 651610; 1.1% of 360,000 active;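 active = mean replicate inhibition score of at least 50 and every replicate individually at or above 50; inconclusive = only one of the two criteria met; inactive = mean below 50 and not all replicates reaching 50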
PglD DTNB – blocks C. jejuni PglD acetyltransferase activity. purified PglD enzyme, DTNB colorimetric CoA detection. 0.098% of 360,000 active. inhibition, % at 12.5 µM. AID 602405; in the data active = inhibition above about 16%, passing the limit was not always enough; inconclusive = no clear call, values can overlap the other calls
FN deposit inh – fibronectin deposition inhibition; AH1F fibroblasts, Alexa488-fibronectin deposition fluorescence, overnight; inhibition, % at 12.6 µM; 0.086% of 350,000 active; AID 743247;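 active = mean inhibition across replicates of 30% or more, regardless of how many single replicates reach that level; inconclusive = mean under 30% yet at least half of replicates reach 30%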
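Material: AH1F fibroblast monolayer depositing Alexa488-labelled fibronectin into matrix / Amount: 10000 AH1F cells per well / Signal: fluorescence 485/525 nm / Medium: DMEM, 2% serum / Compound: single dose, pinned / Incubation: 1 h cell adhesion before compound, then overnight fibronectin incubation / Reagent: Alexa488-FN, 24 nM final / Read-out: inhibition of fibronectin deposition signal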
DENV2 CPE rescue – protects cells from dengue virus 2 cytopathic effect | DENV2-infected cells, cytopathic effect rescue, plate reader | CPE inhibition, % at 9.99 µM | 1.7% of 350,000 active; in the data active = CPE inhibition above about 20%, passing the limit was not always enough; inconclusive = no clear call, values can overlap the other calls; tested in BHK-21 cells
Ecoli rRNA inh – inhibits bacterial ribosomal RNA function over humanized ribosomes | GFP signal change (wild-type ribosome), % (no concentration beside the values) | E. coli WT GFP vs humanized-ribosome RFP mutants, fluorescence, 24 h; stronger effect = lower value; DMSO median 0, no signal -100 | 1.6% of 350,000 active;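 active = significant combined selectivity score with lowered wild-type GFP, culture density cut under 30%, mutant RFP and density less affected; inactive = any of these conditions unmet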
PGC1a acetyl inh – lowers PGC1a acetylation signal in U2OS cells; AlphaScreen anti-acetyl-lysine; with virally co-expressed GCN5 acetyltransferase; inhibition, % at 15.6 µM; 0.17% of 350,000 active;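 active = every replicate shows inhibition of at least 40%; inconclusive = mean inhibition at least 40% but some replicate below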
AID977621 – wild-type E. coli growth inhibition versus H69 humanized strain – H69 mutant RFP, wild-type GFP, cherry-pick, dose response; 1,900 tested, under 10 active; fluorescence, 24 h; shares compounds with Ecoli rRNA inh; activity change, negative = inhibition at 50 µM;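 active = Wild-type ribosome reporter drop at least double the humanized mutant ribosome reporter drop, growth loss under a set limit; inconclusive = no clear call, values can overlap the other calls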;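 also: wild-type GFP and H69 mutant RFP strains grown together 50/50 in each well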
AID977628 – E. coli growth inhibition, wild-type GFP versus h24 humanized RFP strain, dose response, h24 mutant RFP vs wild-type GFP, cherry-pick; shares compounds with Ecoli rRNA inh; E. coli WT GFP strain growth, fluorescence, 24 h; activity change, negative = inhibition at 50 µM; 1,900 tested, under 10 active;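 active = compound lowering the normal-ribosome reporter at least twice as much as the humanized-ribosome reporter, growth loss under a set limit; inconclusive = no clear call, values can overlap the other calls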;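 also: wild-type GFP and h24 humanized RFP strains co-cultured 1 to 1 per well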
A number is an active result.

Screening Cc1cccc(SCC(=O)Nc2ccccc2[N+](=O)[O-])c1 returned HIV Env fusion inactive, PglD DTNB inactive, FN deposit inh inactive, DENV2 CPE rescue inactive, Ecoli rRNA inh -26, AID977621 inactive and AID977628 inactive.
`COCC(=O)N1[C@@H]2CN(C(=O)Nc3ccccc3F)c3ccccc3[C@@H]2[C@@H]1CO` gave PglD DTNB inactive, DENV2 CPE rescue inactive, Ecoli rRNA inh -18, PGC1a acetyl inh inactive, AID977621 inactive and AID977628 inconclusive.
For CCC1(C(=O)OC)CCc2c(cc(OC)c3ccccc23)C1=O (centres undefined) the results were HIV Env fusion inactive, FN deposit inh inactive, DENV2 CPE rescue inactive, Ecoli rRNA inh -26.9, AID977621 inactive and AID977628 inactive.
`CN(C)C(=O)C[C@H]1CC[C@H]2[C@@H](COC[C@H](O)CN2CC2CCCCC2)O1` gave HIV Env fusion inactive, PglD DTNB inactive, FN deposit inh inactive, DENV2 CPE rescue inactive, Ecoli rRNA inh inactive and PGC1a acetyl inh inactive.
Screening COc1ccc(-c2cc(C(=O)N3CCc4ccccc4C3)no2)cc1 returned HIV Env fusion inactive, PglD DTNB inactive, FN deposit inh inactive, DENV2 CPE rescue inactive, Ecoli rRNA inh -26.2, PGC1a acetyl inh inactive and AID977621 inactive.
Screening COc1ccccc1OCC(=O)Nc1ccc(S(=O)(=O)N2CCCCCC2)cc1 returned PglD DTNB inactive, Ecoli rRNA inh -19.4, PGC1a acetyl inh inactive and AID977621 inactive.
CO[C@@H]1CC[C@@H]2CCN(C)C(=O)C[C@@H](c3ccccc3)CN(C)C(=O)c3cccc(C#N)c3OC[C@H]1O2 was read as HIV Env fusion inactive, PglD DTNB inactive, FN deposit inh inactive, DENV2 CPE rescue inactive and Ecoli rRNA inh inactive.
For CN(C)C(=O)c1cccc(-c2ccccc2[C@H]2[C@@H](C#N)N(C(=O)C3CCCCC3)[C@@H]2CO)c1 the results were FN deposit inh inactive, DENV2 CPE rescue inactive, Ecoli rRNA inh inactive and PGC1a acetyl inh inactive.
Screening Cn1c(CO)cnc1SCC(=O)c1ccc(Br)cc1 returned HIV Env fusion inactive, FN deposit inh inactive, DENV2 CPE rescue inactive, Ecoli rRNA inh -20.7, PGC1a acetyl inh inactive, AID977621 inactive and AID977628 inactive.
`Cc1noc(C)c1NC(=O)N(C)C[C@H]1Oc2c(NC(=O)c3ccncc3)cccc2C(=O)N([C@H](C)CO)C[C@H]1C` gave PglD DTNB inactive, DENV2 CPE rescue inconclusive, Ecoli rRNA inh inactive and PGC1a acetyl inh inactive.
Screening COc1cccc(NC(=O)COC(=O)Cc2ccc(Cl)cc2)c1 returned HIV Env fusion inactive, PglD DTNB inactive, FN deposit inh inactive, Ecoli rRNA inh -36, PGC1a acetyl inh inactive and AID977621 inactive.
`Cc1ccccc1NCc1ccc([N+](=O)[O-])s1` gave HIV Env fusion inactive, PglD DTNB inactive, FN deposit inh inactive, DENV2 CPE rescue inactive, Ecoli rRNA inh -34, PGC1a acetyl inh inactive and AID977628 inactive.
For Cc1noc(C)c1NC(=O)N(C)C[C@@H]1OCCCC[C@@H](C)Oc2ccc(NC(=O)NC(C)C)cc2C(=O)N([C@H](C)CO)C[C@H]1C the results were DENV2 CPE rescue inactive, Ecoli rRNA inh inactive and PGC1a acetyl inh inactive.
For CO[C@@H]1CN(C)C(=O)c2ccc(NC(=O)C3CC3)cc2OC[C@H](C)N(CC2CCCC2)C[C@H]1C the results were PglD DTNB inactive, FN deposit inh inactive, DENV2 CPE rescue inactive, Ecoli rRNA inh inactive and PGC1a acetyl inh inactive.
Screening COc1ccc(C(=O)N/C(=C\c2cn(S(=O)(=O)N(C)C)c3ccccc23)C(=O)NCCCn2ccnc2)cc1 returned HIV Env fusion inactive, PglD DTNB inactive, FN deposit inh inactive, DENV2 CPE rescue inactive, Ecoli rRNA inh inactive and PGC1a acetyl inh inactive.
For C[C@@H]1CCCCO[C@H](CN(C)C(=O)c2ccncc2)[C@@H](C)CN([C@H](C)CO)C(=O)c2cc(NC(=O)CCC(F)(F)F)ccc2O1 the results were HIV Env fusion inactive, PglD DTNB inactive, FN deposit inh inactive, DENV2 CPE rescue inactive, Ecoli rRNA inh inactive and PGC1a acetyl inh inactive.
